MsrA act = activates bovine MsrA enzyme. AID 602163. activation, % at 10.6 µM. 0.3% of 360,000 active. purified bovine MsrA, absorbance read-out; in the data active = activation above about 7.5%;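 note: 0% = vehicle and 100% = reference activator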
MsrA inh = bovine MsrA inhibition; purified bovine MsrA, absorbance read-out; inhibition, % at 15.5 µM; 0.75% of 360,000 active; in the data active = inhibition above about 4.5%;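 note: 0% = vehicle wells with enzyme and 100% = reference inhibitor wells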
ARFGAP1 inh = inhibits rat ARF GTPase activating protein 1. Q62848. Arfgap1-stimulated ARF1 GTP hydrolysis, GDP FP detection. inhibition, % at 16.5 µM. 0.26% of 360,000 active;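 active = inhibition above a per-plate limit, mean inhibition of low control wells plus 3 SD, cut at about 25% in these data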;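 note: 0% = DMSO wells with enzyme and 100% = wells lacking Arfgap1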
Target sequence (Q62848 1-136 limits assumed): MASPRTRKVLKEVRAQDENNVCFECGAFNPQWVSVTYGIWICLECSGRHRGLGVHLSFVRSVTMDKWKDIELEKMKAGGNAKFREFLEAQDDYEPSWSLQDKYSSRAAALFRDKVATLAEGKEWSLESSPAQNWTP
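System: truncated rat Arfgap1 GAP domain / Benchmarks: high control wells lacking Arfgap1, low control full reaction with DMSO / Times: compound-enzyme preincubation 20 min, reaction 120 min, detection 60 min, 25 °C / Repeats: one replicate per compound / Also added: human ARF1(Δ1-17)-GTP substrate / Measured by: Tracer-displacement fluorescence polarization with EDTA stop, 620/688 nm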
ASAP1 GAP inh = ASAP1 ArfGAP inhibition | Q9ULH1 | ASAP1-stimulated ARF1 GTP hydrolysis, GDP FP detection | inhibition, % at 16.5 µM | 0.19% of 360,000 active | AID 624377; in the data active = inhibition above about 25%;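 note: 0% = vehicle with enzyme and substrate and 100% = no enzyme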
Target sequence (Q9ULH1 325-724 limits assumed): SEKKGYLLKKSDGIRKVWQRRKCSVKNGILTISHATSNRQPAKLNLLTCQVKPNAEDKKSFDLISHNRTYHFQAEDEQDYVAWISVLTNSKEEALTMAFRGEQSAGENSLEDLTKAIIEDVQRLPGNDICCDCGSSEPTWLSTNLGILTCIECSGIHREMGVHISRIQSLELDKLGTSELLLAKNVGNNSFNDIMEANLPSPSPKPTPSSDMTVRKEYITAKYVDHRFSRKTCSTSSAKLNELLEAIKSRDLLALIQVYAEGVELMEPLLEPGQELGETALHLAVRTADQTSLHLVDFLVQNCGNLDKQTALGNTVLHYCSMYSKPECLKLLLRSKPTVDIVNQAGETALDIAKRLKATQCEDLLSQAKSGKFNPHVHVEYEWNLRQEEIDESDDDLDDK
* marks the source's active call; other numbers are inactive results; · = no result shown. A selection: hits, their analogues and other compounds. The true share with any hit is near 1.4%.

SMILES	MsrA act	MsrA inh	ARFGAP1 inh	ASAP1 GAP inh
CC(=O)Nc1nc(C)c(-c2csc(Nc3cccc(C(C)=O)c3)n2)s1	-1.8	4.6*	13.4	8.6
Cc1ccc(NC(=O)/C=C/c2ccco2)nc1	-5.1	5.0*	-10.0	-8.6
N#CCn1c2ccccc2c2nc3ccccc3nc21	0.4	-0.2	15.7	-4.9
COc1ccc(C(=O)NNC(=S)NC(=O)/C=C/c2cccs2)cc1	-1.4	1.1	-6.1	5.0
CCOC(=O)c1sc2nc(C)nc(NCCc3ccc(S(N)(=O)=O)cc3)c2c1C	2.9	-0.3	-2.6	-2.0
Cc1cccc(C)c1NC(=O)C(CCc1ccccc1)N1CCC(c2ccccc2)CC1 (configuration not stated)	·	-1.1	-2.4	11.9
O=C(Nc1ccc(N2CCCC2)cc1)c1cc(Br)ccc1Cl	-3.7	0.8	31.6*	21.8
CCc1nc(NC(=O)c2sc(C)nc2C)sc1C(=O)OC	-3.4	4.6*	-5.4	-8.1
Cc1cc(C(F)(F)F)n2nc(-c3cnn(C)c3C(F)(F)F)cc2n1	7.7*	0.7	0.4	3.8
C=CCOc1ccc(/C=N/NC(=O)c2cc3c(OC)cc(OC)cc3[nH]2)cc1	-2.9	2.7	10.2	14.2
O=C(NCCCn1ccnc1)Nc1ccc2c(c1)OCO2	-0.8	0.3	4.6	3.9
COCCCn1c(SCC(=O)N2CCOCC2)nc2ccccc2c1=O	-1.1	-0.4	4.6	3.4
C[C@@H]1ON(C)[C@H]2C[C@H]3c4[nH]c5c(-c6cc(Cl)cc(Cl)c6)cccc5c4CCN3C(=O)[C@@H]12	·	-1.1	3.0	7.9
COc1cc([N+](=O)[O-])cc(/C=N/NC(=O)c2ccc(C)nc2)c1O	-1.3	2.0	4.2	11.2
Cc1ccsc1/C=C(\C(=O)c1ccc(OC(C)C)cc1)c1nc2ccccc2o1	-13.0	4.6*	-3.8	9.0
Cc1ccccc1Cn1c2ccccc2c2cnn(CC(=O)NCc3ccccn3)c(=O)c21	-3.9	2.1	1.8	1.4
Cn1c(=O)c(=O)n(C)c2cc([N+](=O)[O-])c([N+](=O)[O-])cc21	1.8	5.1*	-6.9	-2.8
Cc1ccc(NC(=O)Cn2c3ccc(F)cc3c3nc4n(c(=O)c32)CCS4)cc1F	-1.0	-0.3	9.6	-3.2
CCOC(=O)c1cc2ccc(OC)cc2oc1=O	-6.0	4.6*	-1.8	9.2
O=C(Nc1cc(C2CC2)nn1-c1ccccc1)c1ccc(F)cc1	-4.5	-0.4	-13.2	-3.9
CCc1ccccc1Oc1nc(NCc2ccccc2)nc2ccsc12	-2.5	-0.9	9.4	8.4
Cc1ccccc1C(=O)c1cccn1CC(=O)NC(C)c1ccccc1 (configuration not stated)	-2.1	0.0	18.0	-0.5
CN(C)CC(CCCCC(CN(C)C)C(=O)c1ccccc1)C(=O)c1ccccc1 (configuration not stated)	0.2	1.4	-8.3	-12.9
C/C(CC(=O)Nc1cccc(C(F)(F)F)c1)=N\NC(=O)C1CCCCC1	-1.4	-0.6	-6.7	13.0
CN(C)c1ccc(/C=C(/NC(=O)c2ccccc2)C(=O)NCCN2CCOCC2)cc1	-4.3	4.6*	-4.6	1.9
SMILES	MsrA act	MsrA inh	ARFGAP1 inh	ASAP1 GAP inh
Cc1c(C)c2c(OCC(=O)NCC(=O)NCC(=O)O)cc3c(c2oc1=O)CCC(C)(C)O3	-4.4	4.5*	-2.0	-6.0
CC(=O)c1ccc(N(C)C)cc1	-1.9	3.0	1.5	-1.3
Cc1nn(CCCC(=O)Nc2sc3c(c2C#N)CCC3)c(C)c1[N+](=O)[O-]	-0.6	24.7*	2.4	1.0
COc1ccccc1N1CCN(C(=O)/C=C/c2c(Cl)nc3ccccn23)CC1	-14.2	4.6*	14.8	5.3
O=C(/C=C/c1cccs1)NC(=S)NNC(=O)c1ccccc1O	-7.1	6.9*	-14.7	3.8
Cc1cc(C)nc(N/N=C/c2cc(C)n(CC(F)(F)F)c2C)n1	-2.9	4.6*	-6.7	-1.7
Oc1cccc(C=NNc2ccccn2)c1	-2.5	1.1	-8.7	7.0
Cc1cccc(NC(=O)c2sc3nc(N)c(C#N)cc3c2N)c1	-8.1	4.6*	0.8	2.4
Cc1n[nH]c(=O)n1-c1ccc(OCc2ccccc2)cc1	-0.4	1.9	-0.7	-10.3
COc1cccc(-c2sc3ccc(OC)cc3c2C#CC2(O)CCCCC2)c1	-4.7	4.7*	-1.2	-1.7
Cc1ccc(C(=O)Nc2ccc([N+](=O)[O-])cn2)o1	-2.9	4.6*	10.0	16.8
COc1ccccc1/C=C/C=N/NC(=O)c1ccccn1	-6.4	4.6*	9.5	3.5
O=C(NCc1ccncc1)Nc1ccccc1	-1.2	0.1	-4.5	9.4
COC(=O)c1nnn(CC(=O)Nc2cc(Cl)ccc2C)c1C(=O)OC	-1.5	-0.2	7.2	2.0
COc1cc(/C=C2\SC(=O)N(c3ccc(Cl)cc3)C2=O)cc([N+](=O)[O-])c1O	-5.2	7.1*	-18.6	-6.8
COc1ccc(CN2CCN(c3cccc(C)c3C)CC2)cc1OC	-0.9	0.1	33.6*	1.1
CN(C)c1nc(NCc2ccccc2)nc(SCC(=O)Nc2ccccc2)n1	18.0*	1.0	3.6	10.4
CCn1c(/C=C/N(C(C)=O)c2ccccc2)[n+](CCCS(=O)(=O)[O-])c2cc(Cl)c(Cl)cc21	-5.8	4.6*	-7.6	10.3
COc1cccc(NC(=O)/C=C/c2ccco2)c1	-3.2	4.6*	5.1	-2.8
CC(=O)c1ccc(N2CCN(C(=O)CCS(=O)(=O)c3ccc4c(c3)NC(=O)CS4)CC2)cc1	-6.3	2.7	0.9	5.0
O=[N+]([O-])c1ccc(NCCNS(=O)(=O)c2ccccc2)c(C(F)(F)F)c1	-2.6	5.1*	1.7	9.8
CN(C)c1ccc(C(=O)C(=O)c2ccccc2)cc1	-5.1	4.6*	-2.2	3.2
COCCN(C(=O)COC(=O)CCC(=O)c1cccs1)c1c(N)n(Cc2ccccc2)c(=O)[nH]c1=O	-1.8	-0.1	3.9	-0.6
O=C(/C=C/c1ccco1)Nc1ccc2c(c1)OCCO2	-5.2	4.6*	6.0	7.7
O=C(CN1CCOCC1)Nc1cccc(Br)c1	-3.1	-0.6	-22.3	-2.5
SMILES	MsrA act	MsrA inh	ARFGAP1 inh	ASAP1 GAP inh
COc1ccc(OCC(=O)Nc2cc(S(=O)(=O)N3CCCC3)ccc2Cl)cc1	-4.9	-1.2	-6.2	11.7
CC(C)(C)c1ccc(OCC(=O)N/N=C/c2ccc(N3CCOCC3)cc2)cc1	-4.1	3.3	0.3	-11.1
O=C(O)c1ccc(Nc2nc(-c3ccccc3)cs2)cc1	-3.4	1.4	-3.0	2.8
CC1=C(C(=O)OCc2cc(C)on2)N2C(=O)[C@@H](NC(=O)OCc3cc(C)on3)[C@H]2SC1	3.4	0.5	-7.6	-7.6
COc1cc2c(cc1OC)C(CNC(=O)C=Cc1ccccc1)C2 (configuration not stated)	-2.4	0.7	-10.2	3.5
O=C(O)C/C(=C\c1cc(Br)cs1)c1nc2ccccc2o1	-5.2	4.6*	-0.8	-11.4
CCOC(=O)C(N)CSC1CC(=O)N(c2ccc(C(=O)OC)cc2)C1=O (configuration not stated)	11.4*	-0.3	5.1	-6.4
CCOC(=O)/C=C(\C)Sc1cc(O)c2ccccc2c1O	3.3	41.4*	21.1	29.2*
CCOC(=O)C1=C(COC(=O)c2ccc([N+](=O)[O-])o2)NC(=O)NC1C (configuration not stated)	-1.5	0.5	-5.7	-1.4
Cc1ccsc1/C=C(\CC(=O)O)c1nc2ccccc2o1	-8.0	4.6*	12.8	-9.4
